Test results: article PMC5826595 (Chemistry (Weinheim an der Bergstrasse, Germany), 2017)
Like-named read-outs stand apart in the source and are kept apart here.

What was measured:
[1] = target: preformed Aβ40 aggregates (Homo sapiens, UniProt P05067); type: biochemical; settings: metal-free and metal-treated conditions
TEAC assay in EtOH = type: biochemical; settings: relative to Trolox
Outline: (§1)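 Radical scavenging was measured by the test compound's quenching of pre-formed ABTS cation radicals (ABTS•⁺). The read-out was absorbance on a microplate reader, and capacity was expressed as Trolox equivalents.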

[2] = TEAC assay in M17 cell lysates; type: biochemical; settings: relative to Trolox
Outline: as §1

metal-free Aβ40 monomer [3] = target: T1, metal-free Aβ40 monomer (Homo sapiens, UniProt P05067); assay: 2D SOFAST-HMQC NMR with metal-free monomeric Aβ40; type: binding; settings: [Aβ40] 80 μM; compound 800 μM (10 equiv); pH 7.4; 10 °C
T1 sequence (P05067 672-711 limits assumed): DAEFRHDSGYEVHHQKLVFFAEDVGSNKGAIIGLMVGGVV
Outline: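 Uniformly ¹⁵N-labeled monomeric Aβ40 (80 μM) with test compound at 0 or 800 μM in 20 mM phosphate buffer, pH 7.4, 50 mM NaCl, 7 % (v/v) D₂O, at 10 °C. 2D ¹H–¹⁵N SOFAST-HMQC spectra were recorded at 900 MHz with a cryogenic probe. Per-residue chemical shift perturbations were plotted against the average CSP with standard deviation; unresolved residues were excluded.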

Aβ40 = Aβ40 (Homo sapiens, UniProt P05067); type: biochemical; settings: inhibition experiment; vs compound-free and L2-b1-treated conditions
Chain of Aβ40 (P05067 672-711 limits assumed): as above

Aβ42 = Aβ42 (Homo sapiens, UniProt P05067); type: biochemical; settings: inhibition experiment; vs compound-free and L2-b1-treated conditions
Chain of Aβ42 (P05067 672-713 limits assumed): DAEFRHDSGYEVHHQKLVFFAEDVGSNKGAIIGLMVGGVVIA
Outline: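 Aβ42 (25 μM) was incubated with test compound (50 μM), either metal-free or with CuCl2 or ZnCl2 (25 μM). Cu samples were at pH 6.6; metal-free and Zn samples at pH 7.4. Incubation was at 37 °C with constant agitation. Size distribution was read by gel/Western blot with anti-Aβ antibody 6E10, and morphology by TEM of the same samples.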

[4] = target: preformed Aβ42 aggregates (Homo sapiens, UniProt P05067); type: biochemical; settings: metal-free and metal-treated conditions
Chain of preformed Aβ42 aggregates (P05067 672-713 limits assumed): as above

[5] = system: SK-N-BE(2)-M17 (M17) cells; assay: Viability of cells treated with metal-free Aβ or metal–Aβ followed by compound; type: cell-based, human; settings: [Aβ] 10 μM, [CuCl2 or ZnCl2] 10 μM, [L2-b2] 20 μM, MTT
Outline: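 SK-N-BE(2)-M17 neuroblastoma cells were first exposed to metal-free Aβ40 or Aβ42, or to Aβ premixed with CuCl2 or ZnCl2. Test compound was added afterwards. Viability was measured by MTT absorbance on a microplate reader and expressed as % of cells given DMSO only (0–1 %, v/v).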

metal-free Aβ40 [6] = target: T2, metal-free Aβ40 (Homo sapiens, UniProt P05067); assay: ESI-MS of metal-free Aβ40 incubated with compound; type: binding; settings: [Aβ40] 10 μM; [L2-b2] 50 μM; pH 7.5; 37 °C; 6 h
T2 sequence (P05067 672-711 limits assumed): as the sequence (P05067 672-711 limits assumed) above

Cu^II–Aβ40 = Cu^II–Aβ40 (Homo sapiens, UniProt P05067); assay: nESI-MS and MS/MS of Aβ40 incubated with Cu^II and compound; type: biochemical; settings: [Aβ40] 20 μM; [CuCl2] 20 μM; [L2-b2] 120 μM; pH 7.5; 37 °C; 30 min
Chain of Cu^II–Aβ40 (P05067 672-711 limits assumed): as above

metal-free Aβ40 monomer [7] = target: T1, metal-free Aβ40 monomer; settings: ref 4e; cited from earlier work
metal-free Aβ40 [8] = target: T2, metal-free Aβ40; settings: ref 4b,f; cited from earlier work
[9] = system: metal-free Aβ and metal–Aβ; settings: ref 4b,f; cited from earlier work

Chain of preformed Aβ40 aggregates (P05067 672-711 limits assumed): as above

c1ccc(CNCc2ccccn2)nc1 [DPA1, bis(pyridin-2-ylmethyl)amine, reference compound]
Disaggregation of preformed Aβ40 aggregates (gel/Western blot) [1]: could not detectably disaggregate preformed Aβ40 aggregates

CN(C)c1ccc(CNCc2ccc(N(C)C)cn2)nc1 [DPA2, 6-((((5-(dimethylamino)pyridin-2-yl)methyl)amino)methyl)-N,N-dimethylpyridin-3-amine]
Disaggregation of preformed Aβ40 aggregates (gel/Western blot) [1]: could not detectably disaggregate preformed Aβ40 aggregates

CN(C)c1ccc(CNc2ccccc2)nc1 [L2-b1, N,N-dimethyl-6-((phenylamino)methyl)pyridin-3-amine]
Disaggregation of preformed Aβ40 aggregates (gel/Western blot) [1]: could not detectably disaggregate preformed Aβ40 aggregates | TEAC value (TEAC assay in EtOH): 0.8 ± 0.1 | TEAC value [2]: 0.7 ± 0.1 | Interaction with metal-free Aβ40 monomer (CSP) (metal-free Aβ40 monomer [3]): weak interactions with metal-free Aβ

CN(C)c1ccc(NCc2ccc(N(C)C)cn2)cc1 [L2-b2, N^1-((5-(dimethylamino)pyridin-2-yl)methyl)-N^4,N^4-dimethylbenzene-1,4-diamine]
Morphology of resultant Aβ40 aggregates (TEM) (Aβ40): more amorphous aggregates and/or smaller fibrils | Morphology of resultant Aβ42 aggregates (TEM) (Aβ42): more amorphous aggregates and/or smaller fibrils | Disaggregation of preformed Aβ40 aggregates (gel/Western blot) [1]: displayed various-sized peptide aggregates to different degrees | Disaggregation of preformed Aβ42 aggregates (gel/Western blot) [4]: dismantle preformed metal-free and metal-treated Aβ42 aggregates | Effect on toxicity triggered by metal-free Aβ and metal–Aβ in living cells [5]: possibly alleviate toxicity triggered by metal-free Aβ and metal–Aβ in living cells | TEAC value (TEAC assay in EtOH): 1.9 ± 0.1 | TEAC value [2]: 1.1 ± 0.1 | Interaction with metal-free Aβ40 monomer (CSP) (metal-free Aβ40 monomer [3]): weak interactions with metal-free Aβ | Interaction with metal-free Aβ (ESI-MS) (metal-free Aβ40 [6]): forming a covalent adduct of Aβ–cationic imine | Mass loss of Aβ40 compared to apo Aβ40 (degraded Aβ) (Cu^II–Aβ40): 89.1 (± 0.1) Da

CN(C)c1ccc(NCc2ccccn2)cc1 [L2-b, N^1,N^1-dimethyl-N^4-(pyridin-2-ylmethyl)benzene-1,4-diamine]
Interaction with metal-free Aβ40 monomer (CSP) (metal-free Aβ40 monomer [7]): weak interactions with metal-free Aβ | Interaction with metal-free Aβ (metal-free Aβ40 [8]): unable to interact with metal-free Aβ | Reactivity toward metal-free Aβ and metal–Aβ aggregation pathways [9]: reactivity only for metal–Aβ species

NCc1ccccn1 [PMA1, pyridin-2-yl-methanamine, reference compound]
Disaggregation of preformed Aβ40 aggregates (gel/Western blot) [1]: could not detectably disaggregate preformed Aβ40 aggregates

CN(C)c1ccc(CN)nc1 [PMA2, 6-(aminomethyl)-N,N-dimethylpyridin-3-amine, reference compound]
Disaggregation of preformed Aβ40 aggregates (gel/Western blot) [1]: could not detectably disaggregate preformed Aβ40 aggregates
